This note sets out measurements from ChEMBL document CHEMBL3259518, “Semisynthesis, ex vivo evaluation, and SAR studies of coumarin derivatives as potential antiasthmatic drugs” (Eur J Med Chem, 2014).

Assay type in all cases: functional
Experiment [1] can be described thus: Antiasthamic activity in Wistar rat tracheal ring assessed as reversal of carbachol-induced contraction at 0.1 to 500 uM relative to control. As to conditions: Trachea. Put shortly:
(§1)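 Tracheas from male Wistar rats (250–300 g) were cleaned and cut into 4–5 mm rings of 2–3 cartilages each. Tension was recorded with force transducers. After equilibration, rings were contracted with 1 µM carbachol and washed every 40 min for 2 h. Cumulative concentration–response curves followed carbachol contraction, with relaxation taken from tone before vs after addition. Theophylline (1.67–550 µM) was the positive control. Six animals per group; EC50 and Emax came from nonlinear curve fitting.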

A short description of experiment [2]: Antiasthamic activity in Wistar rat tracheal ring assessed as reversal of carbachol-induced contraction. As to conditions: Trachea. In a few lines:
as §1

The next experiment deals with Trachea. Kind of experiment: Potency index, ratio of theophylline EC50 to compound EC50 for antiasthamic activity in Wistar rat tracheal ring assessed as reversal of carbachol-induced contraction.

In general, Emax refers to the greatest response seen or fitted, relative to the assay's reference. The term EC50 denotes the concentration giving half of the maximal effect.

As to `CC(=O)Oc1ccc2c(C)cc(=O)oc2c1`, the Emax in experiment [1] is 62%. Also, in experiment [2], the EC50 was determined as 360 µM. Turning to `Cc1cc(=O)oc2cc(OC(=O)c3ccccc3)ccc12`, the Emax in experiment [1] is 34%.

Turning to `O=C(Oc1ccc2ccc(=O)oc2c1)c1ccccc1`, the Emax in experiment [1] amounted to 26%.

In the case of `CCOC(=O)COc1ccc2c(C)cc(=O)oc2c1`, the Emax in experiment [1] turned out to be 70%. Also, in experiment [2], the EC50 is 200 µM. On to `CCOc1ccc2c(C)cc(=O)oc2c1`, for which, in experiment [1], the Emax is 100%. For the same compound, the EC50 in experiment [2] worked out at 80 µM. For the compound `CCOC(=O)COc1ccc2ccc(=O)oc2c1`, in experiment [1], the Emax is 31%. Regarding `CCOc1cc2ccc(=O)oc2cc1OCC`, the Emax in experiment [1] came to 100%. In experiment [2], the EC50 came to 42 µM. Also, in the experiment on Trachea, the “Ratio EC50” value was 4. `CCCOc1cc2ccc(=O)oc2cc1OCCC`: in experiment [1], the Emax amounted to 100%. In addition, in experiment [2], the EC50 was 89 µM. On the same counts, the results for `CC(=O)Oc1cc2ccc(=O)oc2cc1OC(C)=O` are 77% and 231 µM.

Consider `O=C(Oc1cc2ccc(=O)oc2cc1OC(=O)c1ccccc1)c1ccccc1`, for which the Emax in experiment [1] turned out to be 12%. On to `CCOC(=O)COc1cc2ccc(=O)oc2cc1OCC(=O)OCC`, for which the Emax in experiment [1] turned out to be 33%.

In the case of `CCCOc1ccc2c(C)cc(=O)oc2c1`, in experiment [1], the Emax was 100%. For the same compound, the EC50 in experiment [2] turned out to be 267 µM. As to `CC(=O)Oc1ccc2ccc(=O)oc2c1` [7-ACETOXYCOUMARIN], in experiment [1], the Emax is 16%. As to `CCCOc1ccc2ccc(=O)oc2c1` [7-PROPOXYCOUMARIN], in experiment [1], the Emax is 100%. For the same compound, the EC50 in experiment [2] turned out to be 133 µM. With `O=c1ccc2cc(O)c(O)cc2o1` [ESCULETIN], the Emax in experiment [1] amounted to 47.9%. On to `CCOc1ccc2ccc(=O)oc2c1` [ETHOXYCOUMARIN], for which the Emax in experiment [1] amounted to 100%. Besides, the EC50 in experiment [2] is 245 µM. For `COc1ccc2ccc(=O)oc2c1` [HERNIARIN], in that order: 100% and 244 µM. For `COc1ccc2c(C)cc(=O)oc2c1` [HYMECROMONE METHYL ETHER], in that order: 100% and 230 µM.

As for `Cc1cc(=O)oc2cc(O)ccc12` [HYMECROMONE], in experiment [1], the Emax worked out at 90%. For the same compound, the concentration giving a half-maximal response (EC50) in experiment [2] amounted to 260 µM. On the same counts, the results for `COc1cc2ccc(=O)oc2cc1OC` [SCOPARONE] are 100% and 80 µM.

On to `Cn1c(=O)c2nc[nH]c2n(C)c1=O` [THEOPHYLLINE], for which the Emax in experiment [1] turned out to be 100%. The EC50 in experiment [2] is 144 µM. In the case of `O=c1ccc2ccc(O)cc2o1` [UMBELLIFERONE], in experiment [1], the Emax is 67%. Also, in experiment [2], the EC50 stood at 449 µM.
